According to ChEMBL document CHEMBL1139365, “Inhibition of MDR1 activity in vitro by a novel class of diltiazem analogues: toward new candidates” (J Med Chem, 2009):
pIC50: −log10 of the molar value. Activity calls are given as the source filed them. No cut-off for these calls is given here.

Tests used:
[1] = system: A2780; experiment: Antiproliferative activity against human A2780 cells after 3 days by MTT assay; format: functional, cell-based; conditions: for pIC50: Homo sapiens, A2780, 72 h
Summary of the method: (§1)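 Cells plated 6–8 h in 96-well plates. Compound alone, in duplicate at ≥5 concentrations (3-fold serial dilutions, top 100 μM), with final DMSO […] after predilution in FCS. After 3 days, MTT 4 h at 37 °C, formazan dissolved in DMSO, A540. IC50 taken from single dose–response curves; 3–4 experiments. A2780/DX3 kept doxorubicin-free 2–3 days beforehand.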

[2] = Antiproliferative activity against human A2780/DX3 cells after 3 days by MTT assay; format: functional, cell-based; conditions: for pIC50: Homo sapiens, A2780/DX3, 72 h; summary of the method: as §1
[3] = system: A2780; experiment: Ratio of IC50 for human A2780/DX3 cells to IC50 for human A2780 cells assessed as mean resistance index; format: functional
Summary of the method: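 Doxorubicin alone tested by 3-day MTT assay in both lines (absorbance at 540 nm). IC50 from dose–response curves. Index is the mean IC50 in resistant cells divided by the mean IC50 in sensitive cells.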

[4] = system: A2780 ADR; experiment: Reversal of P-gp 170-mediated multidrug resistance in human A2780/DX3 cells assessed as increase in intracellular doxorubicin accumulation at 5 times IC5 pretreated for 2 hrs before doxorubicin administration measured after 2 hrs by epifluorescent microscopic analysis; format: cell-based
Summary of the method: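 A2780/DX3 cells on chamber slides at 75–85% confluence, pretreated 2 h with compound at five times the concentration giving 5% growth inhibition. Doxorubicin 10 μM then added for 2 h. Cells washed in cold PBS, fixed in 3.7% paraformaldehyde/2% sucrose, mounted and imaged by epifluorescence at 20X. Untreated and compound-only controls included.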

[5] = system: A2780; experiment: Antiproliferative activity against human A2780 cells at 0.14 uM after 3 days by MTT assay; format: functional; conditions: A2780, 72 h
[6] = system: A2780 ADR; experiment: Reversal of P-gp 170-mediated multidrug resistance in human A2780/DX3 cells assessed as reduction in doxorubicin IC50 at IC5 pretreated for 6 hrs before doxorubicin administration measured after 3 days by MTT assay; format: cell-based; parameters: scale not given: the % may be the effect or the level left
Summary of the method: (§2)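 A2780/DX3 cells went into medium holding the modulator at its MTT-derived 0% or 5% growth-inhibition concentration. Doxorubicin (30–0.048 μM serial dilutions, modulator kept constant) was added 6 h later. MTT (2 mg/mL) was added after 3 days for 4 h at 37 °C, formazan dissolved in DMSO, A540 read. IC50 came from dose–response curves, repeated 4–6 times. % reduction is versus doxorubicin alone in the same experiment. Kruskal–Wallis/Mann–Whitney tests.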

[7] = system: A2780 ADR; experiment: Reversal of P-gp 170-mediated multidrug resistance in human A2780/DX3 cells assessed as reduction in doxorubicin IC50 at IC0 pretreated for 6 hrs before doxorubicin administration measured after 3 days by MTT assay; format: cell-based; parameters: scale not given: the % may be the effect or the level left; summary of the method: as §2
[8] = system: A2780 ADR; experiment: Reversal of P-gp 170-mediated multidrug resistance in human A2780/DX3 cells assessed as increase in intracellular doxorubicin accumulation at 5 times IC5 pretreated for 2 hrs before doxorubicin administration measured after 2 hrs by flow cytometry; format: cell-based
Summary of the method: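 A2780/DX3 cells (kept in 0.1 μM doxorubicin, drug withdrawn 2–3 days before use) seeded in flasks, grown 24 h to 75–85% confluence. Modulator given at five times the 5%-growth-inhibition concentration for 2 h, then 10 μM doxorubicin for 2 h more. Cells trypsinized, fixed in 3.7% paraformaldehyde/2% sucrose in PBS. Flow cytometry, 488 nm excitation, 575 nm bandpass. Read-out is MFI, with % increase taken from the MFI ratio to doxorubicin alone.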

[9] = Antiproliferative activity against human A2780/DX3 cells at 0.81 uM after 3 days by MTT assay; format: functional; conditions: A2780/DX3, 72 h
[10] = system: A2780; experiment: Antiproliferative activity against human A2780 cells at 0.15 uM after 3 days by MTT assay; format: functional; conditions: A2780, 72 h
[11] = Antiproliferative activity against human A2780/DX3 cells at 0.3 uM after 3 days by MTT assay; format: functional; conditions: A2780/DX3, 72 h
[12] = Down regulation of P-gp 170 expression in human A2780/DX3 cells after 72 hrs by flow cytometry; format: functional, cell-based
Summary of the method: (§3)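 Cells exposed 72 h to compound at concentrations giving 5% or 0% growth inhibition. Then washed in PBS/2% FCS; 2.5 × 10^5 cells stained at 4 °C with anti-Pgp MM4.17 monoclonal, then FITC goat anti-mouse IgG, and analysed by flow cytometry.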

[13] = system: A2780; experiment: Down regulation of P-gp 170 expression in human A2780 cells after 72 hrs by flow cytometry; format: functional, cell-based; summary of the method: as §3
[14] = system: A2780; experiment: Antiproliferative activity against human A2780 cells at 2.20 uM after 3 days by MTT assay; format: functional; conditions: A2780, 72 h
[15] = Antiproliferative activity against human A2780/DX3 cells at 2.40 uM after 3 days by MTT assay; format: functional; conditions: A2780/DX3, 72 h
[16] = system: A2780; experiment: Antiproliferative activity against human A2780 cells at 2.9 uM after 3 days by MTT assay; format: functional; conditions: A2780, 72 h
[17] = Antiproliferative activity against human A2780/DX3 cells at 4.0 uM after 3 days by MTT assay; format: functional; conditions: A2780/DX3, 72 h
[18] = system: A2780; experiment: Antiproliferative activity against human A2780 cells at 1.3 uM after 3 days by MTT assay; format: functional; conditions: A2780, 72 h
[19] = Antiproliferative activity against human A2780/DX3 cells at 1.23 uM after 3 days by MTT assay; format: functional; conditions: A2780/DX3, 72 h

| Structure (SMILES) | pIC50 [1] | pIC50 [2] | IC5 [1] | IC5 [2] | Activity [6] | Activity [7] | Activity [8] | Activity [12] | Activity [13] | other results |
| --- | --- | --- | --- | --- | --- | --- | --- | --- | --- | --- |
| COc1cccc2c1C(=O)c1c(O)c3c(c(O)c1C2=O)C[C@@](O)(C(=O)CO)C[C@@H]3O[C@H]1C[C@H](N)[C@H](O)[C@H](C)O1 [DOXORUBICIN] | 7.70 | 5.66 |  |  |  |  |  |  |  | Ratio IC50 [3]: 93; Activity_index [4]: Active |
| O=c1onc2n1C=CSC2(O)c1ccc(Cl)cc1 (stereo not drawn) | < 4.00 | < 4.00 | 0.48 µM | 3.02 µM | 10% | 3% | < 48% |  |  | inhibition at 0.14 µM [5]: 0%; inhibition at 0.81 µM [9]: 0% |
| CC/C=C/COC1(c2ccc(Cl)cc2)SC=C(C)n2c1noc2=O (stereo not drawn) | 4.26 | 4.06 | 1.26 µM | 2.5 µM | -1% | 2% | < 48% |  |  | inhibition at 0.15 µM [10]: 0%; inhibition at 0.3 µM [11]: 0% |
| CC/C=C\COC1(c2ccc(Cl)cc2)SC=C(C)n2c1noc2=O (stereo not drawn) | 4.26 | 3.99 | 3.5 µM | 20.7 µM | -47% | -9% | 429% | inactive | inactive | inhibition at 2.2 µM [14]: 0%; inhibition at 2.4 µM [15]: 0% |
| CCCCCOC1(c2ccc(Cl)cc2)SC=C(C)n2c1noc2=O (stereo not drawn) | < 4.00 | < 4.00 | 7.8 µM | 19 µM | -38% | -39% | 248% | inactive | inactive | inhibition at 2.9 µM [16]: 0%; inhibition at 4 µM [17]: 0% |
| CC/C=C/COC1(c2ccc(Br)cc2)SC=C(C)n2c1noc2=O (stereo not drawn) | 4.23 | 3.95 | 1.9 µM | 2.45 µM | -23% | -8% | < 48% |  |  | inhibition at 1.3 µM [18]: 0%; inhibition at 1.23 µM [19]: 0% |
